Measured values published in ChEMBL document CHEMBL4229527, “Design and synthesis of novel pyrimido[5,4-d]pyrimidine derivatives as GPR119 agonist for treatment of type 2 diabetes” (Bioorg Med Chem, 2018).

Experiments:
[1] = target: T1, Glucose-dependent insulinotropic receptor (Homo sapiens) (UniProt Q8TDV5); test: Agonist activity at human GPR119 expressed in CHOK1 cells assessed as cAMP accumulation after 1 hr by ultra LANCE assay relative to GSK1292263; format: functional, cell-based
T1 sequence (whole entry): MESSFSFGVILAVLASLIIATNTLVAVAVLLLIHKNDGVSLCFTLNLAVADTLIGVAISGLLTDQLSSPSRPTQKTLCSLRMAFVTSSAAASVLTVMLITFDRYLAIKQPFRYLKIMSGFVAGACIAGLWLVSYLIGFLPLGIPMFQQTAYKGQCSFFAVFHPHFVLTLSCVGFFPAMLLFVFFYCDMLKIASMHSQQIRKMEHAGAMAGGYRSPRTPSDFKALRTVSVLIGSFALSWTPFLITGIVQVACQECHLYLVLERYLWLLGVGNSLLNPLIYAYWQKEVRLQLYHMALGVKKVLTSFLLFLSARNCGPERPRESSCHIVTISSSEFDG
Method in brief: (§1)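 hGPR119-transfected cells were centrifuged and resuspended in cAMP assay buffer (HBSS, 0.1% BSA, 0.5 mM IBMX). They were treated with compounds over a concentration range for 1 h. Eu-cAMP tracer and ULight anti-cAMP lysis solutions were then added, with 1 h at room temperature. LANCE Ultra TR-FRET read, triplicates per concentration. EC50 is the concentration giving 50% cAMP stimulation; %max is relative to GSK-1292263 maximal effect.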

[2] = target: T2, Glucose-dependent insulinotropic receptor (Homo sapiens, UniProt Q8TDV5); test: Agonist activity at human GPR119 expressed in CHOK1 cells assessed as cAMP accumulation after 1 hr by ultra LANCE assay; format: functional, cell-based; method in brief: as §1
T2 sequence (Q8TDV5 whole entry): T1 sequence (whole entry)

Mus musculus [3] = test: Antidiabetic activity in C57BL/6N mouse assessed as reduction in blood glucose AUC (0 to 120 mins) at 15 mg/kg administered as single dose after 16 hrs of starvation followed by glucose challenge at 4 hrs post dose by OGTT relative to control; format: functional; set-up: scale not given: the % may be the effect or the level left
Method in brief: (§2)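 C57BL/6N mice were fasted 16 h and given a single dose: vehicle (0.5% sodium carboxymethylcellulose, 10 mL/kg), test compounds at 5 or 15 mg/kg, or metformin at 300 mg/kg. A glucose challenge (3 g/kg, oral) followed 4 h later. Blood glucose was read at 0, 15, 30, 60, 90 and 120 min for AUC0–2h. n = 8; mean ± SE versus vehicle.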

Mus musculus [4] = test: Antidiabetic activity in C57BL/6N mouse assessed as reduction in blood glucose AUC (0 to 120 mins) at 5 mg/kg administered as single dose after 16 hrs of starvation followed by glucose challenge at 4 hrs post dose by OGTT relative to control; format: functional; set-up: scale not given: the % may be the effect or the level left; method in brief: as §2
Mus musculus [5] = test: Antidiabetic activity in C57BL/6N mouse assessed as reduction in blood glucose AUC (0 to 120 mins) administered as single dose after 16 hrs of starvation followed by glucose challenge at 4 hrs post dose by OGTT; format: functional, organism-based; method in brief: as §2
Mus musculus [6] = test: Antidiabetic activity in C57BL/6N mouse assessed as reduction in blood glucose AUC (0 to 120 mins) at 300 mg/kg administered as single dose after 16 hrs of starvation followed by glucose challenge at 4 hrs post dose by OGTT relative to control; format: functional; set-up: scale not given: the % may be the effect or the level left; method in brief: as §2

SMILES	%max [1] [%]	EC50 [2] [nM]	Activity (Mus musculus [3]) [%]	Activity (Mus musculus [4]) [%]	Activity (Mus musculus [5])	Activity (Mus musculus [6]) [%]
CC(C)(C)OC(=O)N1[C@@H]2CC[C@H]1C[C@H](Oc1ncnc3c(Nc4ccc(C#N)cc4F)ncnc13)C2	36.4	> 10000	–	–	–	–
CC(C)(C)OC(=O)N1CCC(Oc2ncnc3c(Nc4ccc(C#N)cc4F)ncnc23)CC1	53.4	1000	–	–	–	–
CC(C)(C)OC(=O)N1CCC(Nc2ncnc3c(Nc4ccc(S(C)(=O)=O)cc4)ncnc23)CC1	61.3	345	–	–	–	–
CC(C)(C)OC(=O)N1[C@@H]2CC[C@H]1C[C@@H](Nc1ncnc3c(Nc4ccc(S(C)(=O)=O)cc4)ncnc13)C2	72.9	44	–	–	–	–
CC(C)(C)OC(=O)N1[C@@H]2CC[C@H]1C[C@@H](Nc1ncnc3c(Nc4ccc(C#N)cc4F)ncnc13)C2	83.8	8.1	8.9	3.5	Dose-dependent effect	–
CC(C)(C)OC(=O)N1[C@@H]2CC[C@H]1C[C@H](Nc1ncnc3c(Nc4ccc(S(C)(=O)=O)cc4F)ncnc13)C2	65.3	452	–	–	–	–
CC(C)(C)OC(=O)N1[C@@H]2CC[C@H]1C[C@@H](Nc1ncnc3c(Nc4ccc(S(C)(=O)=O)cc4F)ncnc13)C2	87.5	2.2	13.5	6.4	Dose-dependent effect	–
CC(C)(C)OC(=O)N1[C@@H]2CC[C@H]1C[C@@H](Oc1ncnc3c(Nc4ccc(C#N)cc4F)ncnc13)C2	78.9	36	–	–	–	–
CN(C)C(=N)NC(=N)N [METFORMIN]	–	–	–	–	–	18.2
CC(C)(C)OC(=O)N1[C@@H]2CC[C@H]1C[C@H](Nc1ncnc3c(Nc4ccc(C#N)cc4F)ncnc13)C2	58.1	1700	–	–	–	–

The next lines start with results.

%max [1] [%]	EC50 [2] [nM]	SMILES	Activity (Mus musculus [3]) [%]	Activity (Mus musculus [4]) [%]	Activity (Mus musculus [5])	Activity (Mus musculus [6]) [%]
67.2	147	CC(C)(C)OC(=O)N1CCC(Nc2ncnc3c(Nc4ccc(C#N)cc4F)ncnc23)CC1	–	–	–	–
47.5	1400	CC(C)(C)OC(=O)N1[C@@H]2CC[C@H]1C[C@H](Nc1ncnc3c(Nc4ccc(S(C)(=O)=O)cc4)ncnc13)C2	–	–	–	–
31.7	> 10000	CC(C)(C)OC(=O)N1C[C@@H]2CC[C@H]1C[C@H]2Nc1ncnc2c(Nc3ccc(C#N)cc3F)ncnc12 (relative stereo)	–	–	–	–
73.3	49	CC(C)(C)OC(=O)N1C[C@@H]2CC[C@H]1C[C@@H]2Nc1ncnc2c(Nc3ccc(C#N)cc3F)ncnc12 (relative stereo)	–	–	–	–
71.8	179	CC(C)(C)OC(=O)N1C[C@@H]2CC[C@H]1C[C@@H]2Nc1ncnc2c(Nc3ccc(S(C)(=O)=O)cc3)ncnc12 (relative stereo)	–	–	–	–
